Hits are enriched below; roughly 6.5% of the tested compounds scored in any of these assays.
PostGolgi yeast: growth inhibition of a yeast mutant, post-Golgi transport screen; post-Golgi transport phenotypic cell assay; inhibition, % at 10 µM; actives 0.9% (n = 98,000);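 note: yeast cells grown in 1536-well plates; yeast grown about 18 h at 30C before absorbance read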
Pyk2 oligo antag: blocks oligomerization of human Pyk2 in cells; Q14289; actives 0.83% (n = 99,000); Q293 cells, Pyk2 FERM NanoBiT luminescence; hits give low values; z-score (the deposit names both 25 µM and 10 µM); AID 1347419;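 active = Z-score of -3 or lower, scaled per plate to the spread of control and sample wells; inactive = z-score above -3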;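 note: negative z-score means lost luminescence so less FERM oligomerization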
Calb biofilm kill: kills Candida albicans biofilms; C. albicans biofilm + clotrimazole, Alamar Blue; inhibition, % at 6 µM; actives 0.14% (n = 85,000); AID 834;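 active = inhibition above 20%; inactive = inhibition below 20%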;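 note: preformed 24 hr biofilms exposed to compound for 48 hr; 0% = biofilm without compound and 100% = blank killed by clotrimazole plus chlorhexidine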
Ecoli tolC: growth inhibitors of E. coli BW25113 tolC mutant | actives 2.2% (n = 65,000) | OD615 | growth inhibition, % at 10 µM (by protocol);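 active = growth inhibition at or above a cutoff equal to the mean over every tested compound plus 3 SD, cut at about 60% in these data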;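 note: growth measured after 20 h incubation at 37 °C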
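test system = E. coli BW25113 ΔtolC::kan bacteria | medium = LB with kanamycin 50 µg/mL | signal = OD at 615 nm | schedule = 37 °C, 20 h exposure | evaluation = % inhibition of E. coli growth | compound dosing = one dose of 10 µM final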
PostGolgi ctrl: yeast control strain growth, post-Golgi counter-screen. efflux-deficient yeast background strain, growth absorbance A615, 16 h. actives 5% (n = 98,000). inhibition, % at 10 µM. AID 738
Ecoli WT expand: growth inhibitors of E. coli BW25113 wild type; OD600 absorbance; growth inhibition, % at 100 µM; actives 0.15% (n = 98,000); AID 710;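 active = growth inhibition above about 50% at one test dose, limit read from the data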;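 note: growth measured after 20 h incubation at 37 °C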
Active calls of the source: *; · = no result shown. Cut-off read from the data, not from the text of the source, unless noted: active = inhibition above about 30%; inactive = the rest.

SMILES	PostGolgi yeast	Pyk2 oligo antag	Calb biofilm kill	Ecoli tolC	PostGolgi ctrl	Ecoli WT expand
O=C(O)CCSCCC(=O)O	33*	0.24	·	-34	7	7
O=[N+]([O-])c1cc(C(F)(F)F)ccc1NCCc1c[nH]c2ccc(O)cc12	29	-1.1	·	·	55*	1
CCn1c(Sc2nc(C)nc3scc(-c4cccs4)c23)n[nH]c1=O	104*	0.17	6	30	102*	8
O=S(=O)(NCCc1ccccn1)c1ccc(F)c(F)c1	-6	-0.2	0	-18	3	9
Cc1cc(C)c2ccc(N)nc2c1O	8	0.31	6	39	2	96*
c1ccc(-n2cnc3cc(NCc4ccccn4)ccc32)cc1	2	-3.4*	1	30	7	4
CCCCC(=O)Nc1cc(OC)c(NC(=O)C2CCCCC2)cc1OC	9	-0.11	6	·	11	-7
C=CCn1c(SCC(=O)Nc2sccc2C(N)=O)nc2ccccc2c1=O	11	-2.6	1	·	1	1
O=C(CSc1nnc(-c2cccs2)n1-c1cccc(Cl)c1)c1cccc2c1OCCO2	9	-3.1*	3	·	9	-1
COc1ccc(C2CC(C(F)(F)F)n3nc(C(=O)O)c(Br)c3N2)cc1 (stereo not drawn)	3	0.3	-1	·	8	-1
COc1ccc(-c2nn(-c3ccccc3)cc2/C=N/NC(=O)c2ccc(Br)o2)cc1	1	-3.1*	·	·	15	-11
CCC(C)N1C(=O)c2ccccc2C1C(=O)NC1CCCCCC1 (stereo not drawn)	-7	0.6	7	1	31*	-10
COC(=O)CNc1ccc2c(c1)OCO2	·	-0.54	8	·	·	·
COc1ccc(O)c(-c2[nH]ncc2C(=O)c2ccccc2C)c1	20	-2.2	1	3	7	-1
CN(C)CCCN1C(=O)c2oc3ccc(F)cc3c(=O)c2C1c1cccnc1 (stereo not drawn)	-3	·	4	-12	6	-11
COc1cc(/C=N/N=C(/N)c2nonc2N)cc(Br)c1OCc1cccc(C)c1	-9	-0.29	0	·	33*	-5
NC(=O)c1c(NC(=O)CN2C(=O)CCC2=O)sc2c1CCCCC2	32*	·	·	-18	-9	-4
Cc1nn(C(=O)CCCC(=O)n2nc(C)c(Cl)c2C)c(C)c1Cl	·	·	4	-3	·	·
Cc1cc(C)nc(/N=c2/ssnc2Cl)c1	64*	0.15	5	4	54*	-4
CCCCOc1ccc(/C=N/NC(=S)Nc2cc(C)ccc2C)cc1	1	-0.03	·	·	5	-20
O=C(CSc1nnc(COc2ccccc2)n1-c1ccccc1)c1cccs1	-2	-0.41	-3	32	41*	-24
C=CCOc1ccc(C2c3c(oc4ccccc4c3=O)C(=O)N2c2ccccn2)cc1OCC (stereo not drawn)	·	·	3	-12	·	·
CN1CC(c2ccc(C#N)cc2)C2(COc3ccccc3C2=O)C12C(=O)Nc1ccccc12 (stereo not drawn)	9	-1.7	·	·	31*	-1
CC(C(=O)NCc1ccco1)n1cc(C(=O)c2ccco2)c2ccccc21 (stereo not drawn)	-8	-1.6	7	·	2	-1
CCCNC(=O)Cn1nc(C(F)(F)F)c2c1CCCC2	·	0.24	-2	·	·	·
SMILES	PostGolgi yeast	Pyk2 oligo antag	Calb biofilm kill	Ecoli tolC	PostGolgi ctrl	Ecoli WT expand
CC1CCCCC1NC(=O)COC(=O)c1ccccc1NC(=O)c1ccco1 (stereo not drawn)	2	1.5	·	·	7	-2
Nc1cc(C(=O)c2ccccc2)ccc1N1CCOCC1	·	-0.17	7	·	·	·
Cc1ccsc1-c1nc(CSCC(=O)NCc2ccc3c(c2)OCO3)c(C)o1	-2	·	14	13	13	-4
Cc1nc(-c2cccc(S(=O)(=O)N3CCC(C)CC3)c2)cs1	-7	-0.7	0	·	38*	6
CCn1c(CNC(=O)c2cccs2)nnc1SCC(=O)NCCc1ccccc1	3	0.63	12	-9	31*	7
O=c1[nH]c2ccccc2n2c(-c3ccncc3)nnc12	-3	0.67	·	·	0	5
CN1C(=O)/C(=C2\SC(N3CCCCCC3)=NC2=O)c2ccccc21	6	-0.35	-1	·	42*	-7
Cc1ccc2nc3c(cc(C(N)=S)c(=N)n3CCCOC(C)C)c(=O)n2c1	0	-0.43	2	3	9	-5
O=[N+]([O-])c1ccc(NC(=S)NCCc2ccc(Cl)cc2)cc1	106*	-1.5	·	·	92*	20
